Experimental findings from ChEMBL document CHEMBL1125883, “Thromboxane receptor antagonism combined with thromboxane synthase inhibition. 1. (+/-)-(3-pyridinylbicycloheptyl)alkanoic acids” (J Med Chem, 1991) are described below.

Each structure is given as a SMILES string.

For assay [1], the species on record is Homo sapiens. Briefly: In vitro inhibition of U 46619 induced aggregation of washed human platelets. The format is functional.
Assay [2] addresses T1, Thromboxane-A synthase (Homo sapiens, UniProt P24557).
T1 sequence (P24557 whole entry): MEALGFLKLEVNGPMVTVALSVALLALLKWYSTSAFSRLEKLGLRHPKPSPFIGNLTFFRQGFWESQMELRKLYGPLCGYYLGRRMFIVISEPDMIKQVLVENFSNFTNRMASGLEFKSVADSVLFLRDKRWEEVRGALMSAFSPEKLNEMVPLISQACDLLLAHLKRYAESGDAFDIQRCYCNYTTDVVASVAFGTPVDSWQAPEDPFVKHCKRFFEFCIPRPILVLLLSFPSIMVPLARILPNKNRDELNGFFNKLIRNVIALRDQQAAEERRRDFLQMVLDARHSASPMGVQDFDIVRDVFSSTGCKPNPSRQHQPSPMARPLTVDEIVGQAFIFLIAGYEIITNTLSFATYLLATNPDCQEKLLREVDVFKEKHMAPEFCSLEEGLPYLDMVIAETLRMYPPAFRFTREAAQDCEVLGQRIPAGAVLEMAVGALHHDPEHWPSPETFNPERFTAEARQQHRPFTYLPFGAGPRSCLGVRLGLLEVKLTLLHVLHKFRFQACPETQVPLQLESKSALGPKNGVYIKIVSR
Briefly: In vitro inhibition of thromboxane synthase using [14C]arachidonic acid. In a few lines:
(§1)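 Human platelet microsomal preparation incubated with [14C]arachidonic acid; thromboxane synthase activity read as TxB2 formation; IC50 determined.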

The species named for assay [3] is Canis familiaris. Briefly: In vitro inhibition of U 46619 induced contraction of dog saphenous vein. Type of assay: functional. Conditions: Canis lupus familiaris, read-out: pA2 (converted). Put shortly: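 Dog saphenous vein rings 2-3 mm in modified Krebs buffer with 1.0 μM indomethacin, 95% O2/5% CO2, 37 °C, 2.0 g preload, isometric tension.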
The species entered for assay [4] is Homo sapiens. Briefly: In vitro inhibition of U 46619 induced aggregation of human PRP. Type of assay: functional, organism-based.
In assay [5] the target is T1, Thromboxane-A synthase. Briefly: In vitro inhibition of Thromboxane synthase using [14C]arachidonic acid […]. Put shortly:
as §1

One may read the IC50 as the point on the concentration scale where inhibition reaches its midpoint. A low value points to higher potency. `O=C(O)CCCCCC[C@@H]1C2CCC(C2)C1c1cccnc1` (some centres not stated): the figures for the IC50 in assay [1] and in assay [2] were 9770 nM and 125 nM, respectively.
As to `O=C(O)CCCCCC[C@H]1C2CCC(C2)[C@H]1c1cccnc1` (some centres not stated), the IC50 in assay [1] worked out at 13000 nM; in assay [2], 7 nM.
`O=C(O)CCC/C=C\C[C@@H]1C2CCC(C2)[C@@]1(CCCCCc1ccccc1)c1cccnc1` (some centres not stated): the IC50 in assay [1] was 1500 nM; in assay [2], 790 nM.
For `O=C(O)CCCCCC[C@@H]1C2CCC(C2)[C@@H]1c1cccnc1` (some centres not stated) the same measures were 7250 nM and 54 nM.
For the molecule `O=C(O)CC/C=C\C[C@@]1(c2cccnc2)C2CCC(C2)[C@H]1CNS(=O)(=O)c1ccc(Cl)cc1` (some centres not stated), the IC50 in assay [1] worked out at 30 nM; in assay [4], 10800 nM; in assay [2] it was 340 nM. Also, in assay [3], the Kb is 3.24 nM.
The molecule `O=C(O)CCCC/C=C\C[C@@H]1C2CCC(C2)C1c1cccnc1` (some centres not stated) yielded an IC50 in assay [5] of 165 nM.
Take `O=C(O)CCCCO/N=C(/c1cccnc1)c1cccc(C(F)(F)F)c1` [RIDOGREL]: the figures for the IC50 in assay [1], in assay [4] and in assay [5] were 1280 nM, 2830 nM and 3 nM, respectively. The Kb in assay [3] is 447 nM.
